Laboratory results reported in ChEMBL document CHEMBL4689842, “EUbOPEN Chemogenomics Library wave 1” (2021).

Experiments:
Type in all cases: toxicity, cell-based
U2OS = experiment: Incucyte cell viability with U2OS; conditions: human, 10 µM, compound concentration 10 uM; further: filed as whole numbers so only -1 and 0 and 1 occur
Fibroblast = experiment: Multiplex assay against human fibroblast
In short: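 Tubulin, mitochondrial-mass and membrane-permeability phenotypes are per cents of healthy-nucleus cells. Cells were gated by CellPathfinder machine learning into Hoechst high-intensity objects or normal cells, normal cells into healthy, pyknosed or fragmented nuclei, and pyknosed cells into mitotic or apoptotic. Before that, live cells stained at seeding with Hoechst33342, BioTracker Green Microtubule Cytoskeleton Dye, MitoTracker Red and Annexin V Alexa Fluor 680 were imaged on a CQ1 microscope at 37°C and 5% CO2 after compound addition.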

HEK-293T = experiment: Incucyte cell viability with HEK293T; conditions: human, 10 µM, compound concentration 10 uM; further: filed as whole numbers so only -1 and 0 and 1 occur
[1] = 6 h, replicate number 1, timepoint 6 hours
[2] = 12 h, replicate number 1, timepoint 12 hours
[3] = 18 h, replicate number 1, timepoint 18 hours
[4] = 24 h, replicate number 1, timepoint 24 hours
[5] = 12 h, 1 µM, compound concentration 1 uM, replicate 1
[6] = 12 h, 1 µM, compound concentration 1 uM, replicate 2
[7] = 12 h, 10 µM, compound concentration 10 uM, replicate 1
[8] = 12 h, 10 µM, compound concentration 10 uM, replicate 2
[9] = 24 h, 1 µM, compound concentration 1 uM, replicate 1
[10] = 24 h, 1 µM, compound concentration 1 uM, replicate 2
[11] = 24 h, 10 µM, compound concentration 10 uM, replicate 1
[12] = 24 h, 10 µM, compound concentration 10 uM, replicate 2

## CC(C)(C)c1cnc(CSc2cnc(NC(=O)C3CCNCC3)s2)o1 [BMS-387032]
U2OS; 0 h, replicate number 1, timepoint 0 hours
  Growth Rate: 0
U2OS; [1]
  Growth Rate: 1
U2OS; 6 h, replicate number 2, timepoint 6 hours
  Growth Rate: 0
U2OS; [2]
  Growth Rate: 0
U2OS; [3]
  Growth Rate: 0
U2OS; [4]
  Growth Rate: 0
Fibroblast; [5]
  Population Apoptotic (%): 75%
  Population Fragmented Nuclei (%): 25%
  Population Healthy Nuclei (%): 56%
  Population Hoechst High Intensity Objects (%): 12%
  Population Membrane Permeable-Phenotype (%): 10%
  Population Mitochondria Different-Phenotype (%): 10%
  Population Mitotic Cells (%): 24%
  Population Normal (%): 87%
  Population Pyknosed Nuclei (%): 18%
  Population Tubulin-Different-Phenotype (%): 11%
  Total Cell Count: 199
Fibroblast; [6]
  Population Apoptotic (%): 50%
  Population Fragmented Nuclei (%): 58%
  Population Healthy Nuclei (%): 33%
  Population Hoechst High Intensity Objects (%): 37%
  Population Membrane Permeable-Phenotype (%): 5%
  Population Mitochondria Different-Phenotype (%): 5%
  Population Mitotic Cells (%): 50%
  Population Normal (%): 62%
  Population Pyknosed Nuclei (%): 7%
  Population Tubulin-Different-Phenotype (%): 0%
  Total Cell Count: 82
Fibroblast; [7]
  Population Apoptotic (%): 75%
  Population Fragmented Nuclei (%): 28%
  Population Healthy Nuclei (%): 54%
  Population Hoechst High Intensity Objects (%): 8%
  Population Membrane Permeable-Phenotype (%): 1%
  Population Mitochondria Different-Phenotype (%): 21%
  Population Mitotic Cells (%): 24%
  Population Normal (%): 91%
  Population Pyknosed Nuclei (%): 17%
  Population Tubulin-Different-Phenotype (%): 32%
  Total Cell Count: 207
Fibroblast; [8]
  Population Apoptotic (%): 54%
  Population Fragmented Nuclei (%): 58%
  Population Healthy Nuclei (%): 19%
  Population Hoechst High Intensity Objects (%): 26%
  Population Membrane Permeable-Phenotype (%): 0%
  Population Mitochondria Different-Phenotype (%): 50%
  Population Mitotic Cells (%): 45%
  Population Normal (%): 73%
  Population Pyknosed Nuclei (%): 21%
  Population Tubulin-Different-Phenotype (%): 40%
  Total Cell Count: 69
Fibroblast; [9]
  Population Apoptotic (%): 54%
  Population Fragmented Nuclei (%): 30%
  Population Healthy Nuclei (%): 47%
  Population Hoechst High Intensity Objects (%): 12%
  Population Membrane Permeable-Phenotype (%): 6%
  Population Mitochondria Different-Phenotype (%): 4%
  Population Mitotic Cells (%): 45%
  Population Normal (%): 87%
  Population Pyknosed Nuclei (%): 21%
  Population Tubulin-Different-Phenotype (%): 10%
  Total Cell Count: 197
Fibroblast; [10]
  Population Apoptotic (%): 62%
  Population Fragmented Nuclei (%): 51%
  Population Healthy Nuclei (%): 32%
  Population Hoechst High Intensity Objects (%): 35%
  Population Membrane Permeable-Phenotype (%): 5%
  Population Mitochondria Different-Phenotype (%): 5%
  Population Mitotic Cells (%): 37%
  Population Normal (%): 65%
  Population Pyknosed Nuclei (%): 15%
  Population Tubulin-Different-Phenotype (%): 5%
  Total Cell Count: 80
Fibroblast; [11]
  Population Apoptotic (%): 65%
  Population Fragmented Nuclei (%): 34%
  Population Healthy Nuclei (%): 48%
  Population Hoechst High Intensity Objects (%): 8%
  Population Membrane Permeable-Phenotype (%): 4%
  Population Mitochondria Different-Phenotype (%): 29%
  Population Mitotic Cells (%): 34%
  Population Normal (%): 91%
  Population Pyknosed Nuclei (%): 17%
  Population Tubulin-Different-Phenotype (%): 54%
  Total Cell Count: 196
Fibroblast; [12]
  Population Apoptotic (%): 62%
  Population Fragmented Nuclei (%): 44%
  Population Healthy Nuclei (%): 18%
  Population Hoechst High Intensity Objects (%): 31%
  Population Membrane Permeable-Phenotype (%): 0%
  Population Mitochondria Different-Phenotype (%): 62%
  Population Mitotic Cells (%): 37%
  Population Normal (%): 68%
  Population Pyknosed Nuclei (%): 37%
  Population Tubulin-Different-Phenotype (%): 50%
  Total Cell Count: 63
HEK-293T; [1]
  Growth Rate: 0
HEK-293T; [2]
  Growth Rate: 0
HEK-293T; [3]
  Growth Rate: 0
HEK-293T; [4]
  Growth Rate: 0
